Test results published in ChEMBL document CHEMBL4359826, “Preparation of bivalent agonists for targeting the mu opioid and cannabinoid receptors” (Eur J Med Chem, 2019).
Activity calls are given as the source filed them.

What was measured:
[1] = molecular target: Mu-type opioid receptor (Rattus norvegicus) (UniProt P33535); test: Agonist activity at MOR in Wistar rat brain membranes at 10 uM in presence of naloxone after 60 mins by [35S]-GTPgammaS binding assay relative to control; assay type: functional, cell membranes
Procedure, shortened: (§1)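 Rat brain membranes (30 µg protein/tube) incubated 60 min at 30 °C with 0.05 nM [35S]GTPγS and ligand at 10^-10–10^-5 M. Buffer: 50 mM Tris-HCl pH 7.4 with 30 µM GDP, 100 mM NaCl, 3 mM MgCl2, 1 mM EGTA. Nonspecific binding taken with 10 µM GTPγS; basal set as 100%. Filtration and scintillation counting; n≥3.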

[2] = molecular target: Kappa-type opioid receptor (Cavia porcellus, UniProt P41144); assay type: cell membranes, Brain, Membranes
Rattus norvegicus [3] = species: Rattus norvegicus; test: Agonist activity at MOR/CB1R/CB2R in Wistar rat brain membranes at 10 uM in presence of naloxone,rimonabant and AM630 after 60 mins by [35S]-GTPgammaS binding assay relative to control; assay type: cell membranes
Procedure, shortened: as §1, with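 “EGTA. […]” for “EGTA.”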

Rattus norvegicus [4] = species: Rattus norvegicus; settings: Wistar, Brain, Membranes, at 10 µM
[5] = Agonist activity at MOR/CB1R/CB2R receptor in Wistar rat brain membranes after 60 mins by [35S]-GTPgammaS binding assay; assay type: cell membranes
Cannabinoid receptor 1 = Cannabinoid receptor 1 (Rattus norvegicus, UniProt P20272); test: Agonist activity at CB1R in Wistar rat brain membranes in presence of rimonabant after 60 mins by [35S]-GTPgammaS binding assay; assay type: functional, cell membranes
Procedure, shortened: as §1, with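 “EGTA. […]” for “EGTA.”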

Rattus norvegicus [6] = test: Effect on nociception of the contralateral paw in rat model of sodium iodoacetate-induced osteoarthritis paw withdrawal threshold in late phase at 20 ug administered as intrathecal injection measured after 60 to 90 mins by Von Frey test (reference value: 43 +/- 3.4 g); assay type: organism-based; settings: in vivo, icv_or_intrathecal
[7] = molecular target: Cannabinoid receptor 1 (Rattus norvegicus) (UniProt P20272); test: Agonist activity at CB1R in Wistar rat brain membranes at 10 uM in presence of rimonabant after 60 mins by [35S]-GTPgammaS binding assay relative to control; assay type: functional, cell membranes
Procedure, shortened: as §1, with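 “EGTA. […]” for “EGTA.”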

[8] = molecular target: T1, Cannabinoid receptor 2 (Rattus norvegicus) (UniProt Q9QZN9); test: Agonist activity at CB2R in Wistar rat brain membranes at 10 uM in presence of AM630 after 60 mins by [35S]-GTPgammaS binding assay relative to control; assay type: functional, cell membranes
T1 sequence (whole entry): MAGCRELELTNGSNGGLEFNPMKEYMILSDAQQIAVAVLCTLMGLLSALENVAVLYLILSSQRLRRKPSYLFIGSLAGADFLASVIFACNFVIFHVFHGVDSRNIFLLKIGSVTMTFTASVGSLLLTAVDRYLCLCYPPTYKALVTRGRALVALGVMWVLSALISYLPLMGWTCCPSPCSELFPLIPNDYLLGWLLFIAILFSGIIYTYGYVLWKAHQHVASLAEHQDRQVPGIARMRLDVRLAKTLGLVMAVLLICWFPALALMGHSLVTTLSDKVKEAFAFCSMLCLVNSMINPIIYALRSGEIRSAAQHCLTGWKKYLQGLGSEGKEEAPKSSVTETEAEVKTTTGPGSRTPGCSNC
Procedure, shortened: as §1, with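 “EGTA. […]” for “EGTA.”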

[9] = molecular target: Delta-type opioid receptor (Rattus norvegicus, UniProt P33533); test: Displacement of [3H]Ile5,6-deltorphin-2 from DOR in Wistar rat brain membranes after 60 mins by liquid scintillation analysis; assay type: cell membranes
Rattus norvegicus [10] = test: Effect on nociception of the contralateral paw in rat model of sodium iodoacetate-induced osteoarthritis paw withdrawal threshold in early phase at 20 ug administered as intrathecal injection measured up to 45 mins by Von Frey test (reference value: 44 +/- 2.4 g); assay type: organism-based; settings: in vivo, icv_or_intrathecal, 0.75 h
Rattus norvegicus [11] = test: Antiallodynic activity in sodium iodoacetate-induced rat model of osteoarthritis assessed as increase in maximum effect in early phase at 20 ug administered as intrathecal injection measured up to 45 mins by Von Frey test; assay type: functional, organism-based
Mu-type opioid receptor [12] = molecular target: T2, Mu-type opioid receptor (Rattus norvegicus, UniProt P33535); test: Agonist activity at MOR in Wistar rat brain membranes in presence of naloxone after 60 mins by [35S]-GTPgammaS binding assay; assay type: functional, cell membranes; procedure, shortened: as §1
Mu-type opioid receptor [13] = molecular target: T2, Mu-type opioid receptor; test: Displacement of [3H]DAMGO from MOR in Wistar rat brain membranes after 60 mins by liquid scintillation analysis; assay type: cell membranes
Mus musculus = test: Antinociceptive activity in CD-1 mouse assessed as increase in thermal latency at 10 mg/kg, iv after 15 to 120 mins by hot plate technique; assay type: functional, organism-based
Procedure, shortened: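 Male CD-1 mice (25 g) given 10 mg/kg i.v. in 10 mL/kg; vehicle saline with 5% DMSO. Hot plate held at 55.0 °C. Latency to paw lick or jump, cut-off 60 s, read at 15–120 min. Baseline is the mean of three pre-test readings. Data given as %MPE; n=6/group.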

Cannabinoid receptor 2 = molecular target: T3, Cannabinoid receptor 2 (Rattus norvegicus, UniProt Q9QZN9); test: Agonist activity at CB2R in Wistar rat brain membranes in presence of AM630 after 60 mins by [35S]-GTPgammaS binding assay; assay type: functional, cell membranes
T3 sequence (Q9QZN9 whole entry): T1 sequence (whole entry)
Procedure, shortened: as §1, with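 “EGTA. […]” for “EGTA.”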

Cannabinoid receptor [14] = molecular target: T4, Cannabinoid receptor (Rattus norvegicus, UniProt Q9QZN9+P20272); test: Displacement of [3H]JWH-018 from CB1R/CB2R in Wistar rat brain membranes after 60 mins by liquid scintillation analysis; assay type: cell membranes
Rattus norvegicus [15] = species: Rattus norvegicus; test: Agonist activity at MOR/CB1R/CB2R in Wistar rat brain membranes after 60 mins by [35S]-GTPgammaS binding assay relative to control; assay type: cell membranes
Procedure, shortened: as §1, with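 “EGTA. […]” for “EGTA.”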

Cannabinoid receptor [16] = molecular target: T4, Cannabinoid receptor; assay type: cell membranes, Wistar, Brain, Membranes
Rattus norvegicus [17] = test: Antiallodynic activity in sodium iodoacetate-induced rat model of osteoarthritis assessed as increase in maximum effect in early phase at 7 ug administered as intrathecal injection measured up to 45 mins by Von Frey test; assay type: functional, organism-based
Rattus norvegicus [18] = test: Effect on nociception of the contralateral paw in rat model of sodium iodoacetate-induced osteoarthritis assessed as paw withdrawal threshold in early phase at 7 ug administered as intrathecal injection measured up to 45 mins by Von Frey test (reference value: 44 +/- 2.4 g); assay type: ADME, organism-based; settings: in vivo, icv_or_intrathecal, 0.75 h
Rattus norvegicus [19] = test: Effect on nociception of the contralateral paw in rat model of sodium iodoacetate-induced osteoarthritis assessed as paw withdrawal threshold in late phase at 7 ug administered as intrathecal injection measured after 60 to 90 mins by Von Frey test (reference value: 43 +/- 3.4 g); assay type: ADME, organism-based; settings: in vivo, icv_or_intrathecal
Mu-type opioid receptor [20] = molecular target: T2, Mu-type opioid receptor; test: Agonist activity at MOR in Wistar rat brain membranes after 60 mins by [35S]-GTPgammaS binding assay; assay type: functional, cell membranes
Rattus norvegicus [21] = test: Antiallodynic activity in sodium iodoacetate-induced rat model of osteoarthritis assessed as reduction in maximum effect in late phase at 20 ug administered as intrathecal injection measured up to 60 to 90 mins by Von Frey test; assay type: functional, organism-based
[22] = molecular target: T5, Cannabinoid receptor (Rattus norvegicus) (UniProt Q9QZN9+P20272); test: Displacement of [3H]JWH-018 from CB1R/CB2R in Wistar rat brain membranes at 10 uM by liquid scintillation analysis relative to control; assay type: cell membranes
Procedure, shortened: (§2)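 Whole rat brain membranes (cerebellum removed; 0.3–0.5 mg/mL protein) in 50 mM Tris-HCl pH 7.4 with 2.5 mM EGTA, 5 mM MgCl2 and 0.5 mg/mL fatty-acid-free BSA, 30 °C. Kinetics used 0.6 nM [3H]JWH-018: association over 0–90 min, dissociation started with 10 µM JWH-018 after 60 min. Saturation over 0.5–35 nM. Competitors at 10^-11–10^-5 M, 60 min. Nonspecific binding with 10 µM JWH-018. Filtration onto PEI-soaked GF/B filters; n≥3.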

[23] = molecular target: T5, Cannabinoid receptor (Rattus norvegicus); test: Displacement of [3H]JWH-018 from CB1R/CB2R in Wistar rat brain membranes assessed as pseudo-first order rate constant at 10 uM up to 90 mins by liquid scintillation analysis; assay type: cell membranes; procedure, shortened: as §2
[24] = molecular target: T5, Cannabinoid receptor (Rattus norvegicus); test: Displacement of [3H]JWH-018 from CB1R/CB2R in Wistar rat brain membranes assessed as maximum efficacy at 10 uM by liquid scintillation analysis; assay type: cell membranes; procedure, shortened: as §2
Cannabinoid receptor [25] = molecular target: T4, Cannabinoid receptor; test: Displacement of [3H]JWH-018 from CB1R/CB2R in Wistar rat brain membranes assessed as dissociation constant by liquid scintillation analysis; assay type: cell membranes; procedure, shortened: as §2
Cannabinoid receptor [26] = molecular target: T4, Cannabinoid receptor; test: Agonist activity at CB1R/CB2R in Wistar rat brain membranes after 60 mins by [35S]-GTPgammaS binding assay; assay type: functional, cell membranes
Procedure, shortened: as §1, with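 “EGTA. […]” for “EGTA.”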

[27] = molecular target: T5, Cannabinoid receptor (Rattus norvegicus); test: (§3) Displacement of [3H]JWH-018 from CB1R/CB2R in Wistar rat brain membranes assessed as dissociation rate constant at 10 uM by liquid scintillation analysis; assay type: cell membranes; procedure, shortened: as §2
Cannabinoid receptor [28] = molecular target: T4, Cannabinoid receptor; test: as §3; assay type: cell membranes; procedure, shortened: as §2
[29] = molecular target: T5, Cannabinoid receptor (Rattus norvegicus); test: Agonist activity at CB1R/CB2R in Wistar rat brain membranes after 60 mins by [35S]-GTPgammaS binding assay relative to control; assay type: functional, cell membranes
Procedure, shortened: as §1, with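 “EGTA. […]” for “EGTA.”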

[30] = molecular target: T5, Cannabinoid receptor (Rattus norvegicus); test: Displacement of [3H]JWH-018 from CB1R/CB2R in Wistar rat brain membranes assessed as specific binding at 10 uM up to 90 mins by liquid scintillation analysis relative to control; assay type: cell membranes; procedure, shortened: as §2

T2 sequence (P33535 whole entry): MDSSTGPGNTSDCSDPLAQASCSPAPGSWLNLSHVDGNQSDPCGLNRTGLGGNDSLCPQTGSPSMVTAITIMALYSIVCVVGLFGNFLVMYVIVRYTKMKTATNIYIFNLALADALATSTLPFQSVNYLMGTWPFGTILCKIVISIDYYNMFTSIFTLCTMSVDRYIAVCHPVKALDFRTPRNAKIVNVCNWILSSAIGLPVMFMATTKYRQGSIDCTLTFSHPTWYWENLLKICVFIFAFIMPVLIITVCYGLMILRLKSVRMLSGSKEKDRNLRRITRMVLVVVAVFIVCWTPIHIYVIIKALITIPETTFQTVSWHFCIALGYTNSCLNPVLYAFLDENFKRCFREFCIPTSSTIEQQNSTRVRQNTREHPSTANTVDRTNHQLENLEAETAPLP
T5 sequence (P20272 whole entry, looked up, one chain of several): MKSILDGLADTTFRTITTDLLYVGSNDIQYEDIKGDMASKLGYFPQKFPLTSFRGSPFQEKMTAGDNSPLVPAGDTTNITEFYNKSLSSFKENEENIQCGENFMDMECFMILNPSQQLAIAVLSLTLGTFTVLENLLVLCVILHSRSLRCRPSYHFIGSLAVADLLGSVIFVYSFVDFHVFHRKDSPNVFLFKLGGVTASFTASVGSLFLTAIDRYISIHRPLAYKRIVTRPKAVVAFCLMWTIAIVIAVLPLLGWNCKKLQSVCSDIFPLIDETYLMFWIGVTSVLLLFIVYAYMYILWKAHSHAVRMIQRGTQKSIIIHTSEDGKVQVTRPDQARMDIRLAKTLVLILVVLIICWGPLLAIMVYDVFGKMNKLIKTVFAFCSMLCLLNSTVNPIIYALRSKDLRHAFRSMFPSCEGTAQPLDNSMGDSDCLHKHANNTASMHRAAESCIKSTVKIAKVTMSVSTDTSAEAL
Sequence of Kappa-type opioid receptor (P41144 whole entry): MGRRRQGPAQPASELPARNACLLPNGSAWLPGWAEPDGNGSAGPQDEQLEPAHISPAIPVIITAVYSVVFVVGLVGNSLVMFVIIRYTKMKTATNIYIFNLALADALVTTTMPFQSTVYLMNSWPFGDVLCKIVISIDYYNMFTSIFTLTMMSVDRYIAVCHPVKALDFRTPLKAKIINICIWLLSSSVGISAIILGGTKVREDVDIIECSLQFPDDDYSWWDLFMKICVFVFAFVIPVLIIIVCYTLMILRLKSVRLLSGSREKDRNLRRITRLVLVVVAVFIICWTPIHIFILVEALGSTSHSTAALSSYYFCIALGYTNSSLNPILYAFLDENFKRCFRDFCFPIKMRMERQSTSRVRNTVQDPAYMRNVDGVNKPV
Sequence of Delta-type opioid receptor (P33533 whole entry): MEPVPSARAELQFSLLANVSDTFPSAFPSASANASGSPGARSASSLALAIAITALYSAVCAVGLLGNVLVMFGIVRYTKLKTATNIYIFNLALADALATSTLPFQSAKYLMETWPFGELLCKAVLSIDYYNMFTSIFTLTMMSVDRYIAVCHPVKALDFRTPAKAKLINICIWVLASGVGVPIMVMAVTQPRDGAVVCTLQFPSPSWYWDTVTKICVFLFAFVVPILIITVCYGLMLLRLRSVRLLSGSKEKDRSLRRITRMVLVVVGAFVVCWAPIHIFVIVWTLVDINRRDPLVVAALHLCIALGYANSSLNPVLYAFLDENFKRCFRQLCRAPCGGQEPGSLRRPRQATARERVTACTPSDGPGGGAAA
Sequence of Mu-type opioid receptor (Rattus norvegicus) (P33535 whole entry): as the sequence (P33535 whole entry) above
Sequence of Cannabinoid receptor 1 (P20272 whole entry): as the sequence (P20272 whole entry, looked up, one chain of several) above
Sequence of Cannabinoid receptor 1 (Rattus norvegicus) (P20272 whole entry): as the sequence (P20272 whole entry, looked up, one chain of several) above

Row | Compound | Ki [2] | Emax (Rattus norvegicus [4]) | EC50 [5] | Activity (Rattus norvegicus [6]) | Ki [9] | Activity (Rattus norvegicus [10]) | Activity (Rattus norvegicus [11]) | Ki (Mu-type opioid receptor [13]) | Ki (Cannabinoid receptor [14]) | Ki (Cannabinoid receptor [16]) | other results
1 | COc1ccc2c3c1O[C@H]1/C(=N\OCC(=O)NCCCCCCNC(=O)CCCCCn4cc(C(=O)c5cccc6ccccc56)c5ccccc54)CC[C@@]4(O)[C@@H](C2)N(C)CC[C@]314 | 172 nM | 147% | 215 nM | 47 g | 263 nM | 42 g | Active | 18 nM | 34 nM | 12 nM | Emax [1]: 112%; Emax (Rattus norvegicus [3]): 100%; EC50 (Cannabinoid receptor 1): 452 nM; Emax [7]: 139%; Emax [8]: 122%; EC50 (Mu-type opioid receptor [12]): 397 nM; Activity (Mus musculus): Active; EC50 (Cannabinoid receptor 2): 340 nM; Emax (Rattus norvegicus [15]): 146%
2 | C[C@@H](NC(=O)[C@@H](N)Cc1ccc(O)cc1)C(=O)NCC(=O)N[C@@H](Cc1ccccc1)C(N)=O | 173 nM | 157% | 191 nM | – | – | – | – | 0.8 nM | > 10000 nM | > 10000 nM | Activity (Rattus norvegicus [17]): Active; Activity (Rattus norvegicus [18]): 43 g; Activity (Rattus norvegicus [19]): 40 g; EC50 (Mu-type opioid receptor [20]): 154 nM
3 | COc1ccc2c3c1O[C@H]1C(=O)CC[C@@]4(O)[C@@H](C2)N(C)CC[C@]314 [OXYCODONE] | – | – | – | 40 g | – | 43 g | Active | – | – | – | Activity (Rattus norvegicus [21]): Active
4 | CCCCCn1cc(C(=O)c2cccc3ccccc23)c2ccccc21 | > 10000 nM | 163% | 69 nM | 42 g | > 10000 nM | 41 g | Active | > 10000 nM | 3.4 nM | 2.9 nM | Activity [22]: 60%; K [23]: 0.124 min⁻¹; Emax [24]: 1120 fmol/mg; Kd (Cannabinoid receptor [25]): 3.4 nM; EC50 (Cannabinoid receptor [26]): 36 nM; Kdiss [27]: 0.105 min⁻¹; Kd(app) (Cannabinoid receptor [28]): 6.5 nM; Emax [29]: 167%; Activity [30]: 65%
